Measurements published in ChEMBL document CHEMBL4393692, “Thiazolidinone/thiazole based hybrids - New class of antitrypanosomal agents” (Eur J Med Chem, 2019).

test system: not listed separately; assay: Selectivity index, ratio of IC50 for human AB943 cells to IC50 of bloodstream form of Trypanosoma brucei gambiense Feo; assay type: toxicity; settings: read-out: Ratio IC50
Summary of the method: (§1)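 Human primary fibroblasts grown in RPMI with 25 mM HEPES pH 7.3 and 10% FCS, 37°C, 5% CO2. After trypsinisation, seeded at 5000 cells/well and incubated 24 h. Then washed and exposed to two-fold drug dilutions, final DMSO below 1%, for 5 days. Resazurin added, fluorescence read (ex 530/em 590 nm) after 4 h. Growth inhibition vs DMSO control. SI = IC50 fibroblast / IC50 T. b. gambiense.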

Compound | selectivity ratio
O=C1CS/C(=N\N=C\c2c(-c3ccccc3)[nH]c3ccccc23)N1 | 57
O=C1C(CCO)S/C(=N\N=C\c2c(-c3ccc(Cl)cc3)[nH]c3ccccc23)N1Cc1ccco1 (stereo not drawn) | 4
CCOC(=O)c1s/c(=N\N=C\c2c(-c3ccc([N+](=O)[O-])cc3)[nH]c3ccccc23)n(-c2ccc(O)cc2)c1C | 127
O=C1CS/C(=N\N=C\c2c(-c3ccc(Cl)cc3)[nH]c3ccccc23)N1c1ccc(O)cc1 | > 130
CCc1nn2c(/C=N/N=c3\scc(-c4ccc([N+](=O)[O-])cc4)n3-c3ccc(O)cc3)c(-c3ccc(Br)cc3)nc2s1 | > 150
CCOC(=O)c1s/c(=N\N=C\c2c(-c3ccccc3)nc3sc(CC)nn23)n(-c2ccc(O)cc2)c1C | 69

test system: Trypanosoma brucei gambiense; assay: Antitrypanosomal activity against bloodstream form of Trypanosoma brucei gambiense Feo reduction in parasite growth after 72 hrs by resazurin dye based fluorescence assay; assay type: functional, organism-based; settings: not given
Summary of the method: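 Bloodstream parasites cultured in HMI9 with 10% FCS at 37°C under 5% CO2. Log-phase cells harvested at 3000xg, plated at 10^5 cells/ml with dilutions from 10 down to 0.625 µg/ml (DMSO stocks) for 72 h. Resazurin added at 45 µM final, fluorescence read after a further 4 h. Inhibition vs DMSO control. IC50 from dose-response curve, mean ± SD of three independent experiments.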

Compound | IC50
Clc1ccc(-c2[nH]c3ccccc3c2/C=N/Nc2nc(-c3ccc(Br)cc3)cs2)cc1 | 1.52 µM
CCC1S/C(=N\N=C\c2c(-c3ccc(Cl)cc3)[nH]c3ccccc23)N(Cc2ccco2)C1=O (stereo not drawn) | 1.71 µM
CCc1nn2c(/C=N/N=C3\SC(CC)C(=O)N3c3ccc(O)cc3)c(-c3ccccc3)nc2s1 (stereo not drawn) | > 20 µM
CCc1nn2c(/C=N/NC(N)=S)c(-c3ccccc3)nc2s1 | 20.9 µM
O=C1CS/C(=N\N=C\c2c(-c3ccccc3)[nH]c3ccccc23)N1 | 0.23 µM
CCOC(=O)CSc1nn2c(/C=N/N=C3/NC(=O)C(C)S3)c(-c3ccccc3)nc2s1 (stereo not drawn) | 3.9 µM
O=C1C(CCO)S/C(=N\N=C\c2c(-c3ccc(Cl)cc3)[nH]c3ccccc23)N1Cc1ccco1 (stereo not drawn) | 1.4 µM
CCOC(=O)c1s/c(=N\N=C\c2c(-c3ccc([N+](=O)[O-])cc3)[nH]c3ccccc23)n(-c2ccc(O)cc2)c1C | 0.66 µM
CCOC(=O)c1s/c(=N\N=C\c2c(-c3ccc(Br)cc3)nc3sc(CC)nn23)n(-c2ccc(O)cc2)c1C | 1 µM
CC(=O)OCCC1S/C(=N\N=C\c2c(-c3ccc(Cl)cc3)[nH]c3ccccc23)N(Cc2ccco2)C1=O (stereo not drawn) | 1.59 µM
CCc1nn2c(/C=N/N=C3/NC(=O)C(CCOC(C)=O)S3)c(-c3ccc([N+](=O)[O-])cc3)nc2s1 (stereo not drawn) | 16.2 µM
CCc1nn2c(/C=N/N=c3/[nH]c(-c4ccc([N+](=O)[O-])cc4)cs3)c(-c3ccc([N+](=O)[O-])cc3)nc2s1 | 4.4 µM
CCc1nn2c(/C=N/N=c3\scc(-c4ccc(Br)cc4)n3-c3ccc(O)cc3)c(-c3ccc([N+](=O)[O-])cc3)nc2s1 | 0.594 µM
C=CCSc1nn2c(/C=N/N=C3\SC(C)C(=O)N3c3ccc(O)cc3)c(-c3ccccc3)nc2s1 (stereo not drawn) | > 20 µM
CC(=O)OCCC1S/C(=N\N=C\c2c(-c3ccc(Br)cc3)[nH]c3ccccc23)NC1=O (stereo not drawn) | 1.36 µM
O=[N+]([O-])c1ccc(-c2[nH]c3ccccc3c2/C=N/Nc2nc(-c3ccccc3)cs2)cc1 | 6 µM
CCc1nn2c(/C=N/NC(=S)Nc3ccc(O)cc3)c(-c3ccc(Br)cc3)nc2s1 | 1.5 µM
CCc1nn2c(/C=N/N=C3\SCC(=O)N3c3ccc(O)cc3)c(-c3ccccc3)nc2s1 | 9.2 µM
CC1S/C(=N\N=C\c2c(-c3ccc(Cl)cc3)[nH]c3ccccc23)N(Cc2ccco2)C1=O (stereo not drawn) | 1.71 µM
CCc1nn2c(/C=N/N=C3/NC(=O)C(C)S3)c(-c3ccccc3)nc2s1 (stereo not drawn) | > 25 µM
CCc1nn2c(/C=N/N=C3/NC(=O)CS3)c(-c3ccccc3)nc2s1 | 18 µM
O=C1CS/C(=N\N=C\c2c(-c3ccc(Cl)cc3)[nH]c3ccccc23)N1c1ccc(O)cc1 | 0.82 µM
CCc1nn2c(/C=N/NC(N)=S)c(-c3ccc(Br)cc3)nc2s1 | > 25 µM
CCc1nn2c(/C=N/N=c3\scc(-c4ccccc4)n3-c3ccc(O)cc3)c(-c3ccccc3)nc2s1 | 3 µM

Compound | IC50
CCc1nn2c(/C=N/N=c3\scc(-c4ccc([N+](=O)[O-])cc4)n3-c3ccc(O)cc3)c(-c3ccc(Br)cc3)nc2s1 | 0.51 µM
CC1S/C(=N\N=C\c2c(-c3ccc([N+](=O)[O-])cc3)[nH]c3ccccc23)NC1=O (stereo not drawn) | 4.7 µM
CCc1nn2c(/C=N/N=C3/NC(=O)C(CC)S3)c(-c3ccc([N+](=O)[O-])cc3)nc2s1 (stereo not drawn) | > 20 µM
CCc1nn2c(/C=N/N=C3\SC(CCOC(C)=O)C(=O)N3c3ccc(O)cc3)c(-c3ccccc3)nc2s1 (stereo not drawn) | 2.7 µM
CCOC(=O)c1s/c(=N\N=C\c2c(-c3ccccc3)nc3sc(CC)nn23)n(-c2ccc(O)cc2)c1C | 0.745 µM
C=CCSc1nn2c(/C=N/N=C3\SC(CCOC(C)=O)C(=O)N3c3ccc(O)cc3)c(-c3ccccc3)nc2s1 (stereo not drawn) | 1 µM
CCc1nn2c(/C=N/N=C3\SC(C)C(=O)N3c3ccc(O)cc3)c(-c3ccc(Br)cc3)nc2s1 (stereo not drawn) | 1.5 µM
CCc1nn2c(C=O)c(-c3ccccc3)nc2s1 | > 40 µM
C=CCSc1nn2c(C=O)c(-c3ccccc3)nc2s1 | 23.4 µM
CCOC(=O)CSc1nn2c(/C=N/N=C3/NC(=O)C(CC)S3)c(-c3ccccc3)nc2s1 (stereo not drawn) | 9.2 µM
O=C1N/C(=N/N=C/c2c(-c3ccc(Br)cc3)[nH]c3ccccc23)SC1CCO (stereo not drawn) | 3.34 µM
CCc1nn2cc(-c3ccccc3)nc2s1 | > 40 µM
CCc1nn2c(/C=N/N=c3/[nH]c(-c4ccc([N+](=O)[O-])cc4)cs3)c(-c3ccc(Br)cc3)nc2s1 | 9.2 µM
C=CCSc1nn2c(/C=N/N=C3\SCC(=O)N3c3ccc(O)cc3)c(-c3ccccc3)nc2s1 | > 20 µM
O=C1CS/C(=N\N=C\c2c(-c3ccc(Cl)cc3)[nH]c3ccccc23)N1Cc1ccco1 | 7.31 µM
CCc1nn2c(/C=N/NC(=S)Nc3ccc(O)cc3)c(-c3ccc([N+](=O)[O-])cc3)nc2s1 | 14.8 µM
CCc1nn2c(/C=N/N=C3/NC(=O)C(CC)S3)c(-c3ccccc3)nc2s1 (stereo not drawn) | 3.7 µM
C=CCSc1nn2c(/C=N/NC(N)=S)c(-c3ccccc3)nc2s1 | 6.1 µM
CC1S/C(=N\N=C\c2c(-c3ccc(Cl)cc3)[nH]c3ccccc23)N(c2ccc(O)cc2)C1=O (stereo not drawn) | 1.17 µM
CCc1nn2c(/C=N/N=c3\scc(-c4ccc([N+](=O)[O-])cc4)n3-c3ccc(O)cc3)c(-c3ccc([N+](=O)[O-])cc3)nc2s1 | 2.6 µM
CCC1S/C(=N\N=C\c2c(-c3ccc(Br)cc3)[nH]c3ccccc23)NC1=O (stereo not drawn) | 1.5 µM
CCc1nn2c(/C=N/N=C3/NC(=O)C(C)S3)c(-c3ccc(Br)cc3)nc2s1 (stereo not drawn) | 9.5 µM
C=CCSc1nn2c(/C=N/N=C3/NC(=O)C(CC)S3)c(-c3ccccc3)nc2s1 (stereo not drawn) | 20.6 µM
CC(=O)OCCC1S/C(=N\N=C\c2c(-c3ccc(Cl)cc3)[nH]c3ccccc23)NC1=O (stereo not drawn) | 1.34 µM

Compound | IC50
CCOC(=O)c1s/c(=N\N=C\c2c(-c3ccc([N+](=O)[O-])cc3)nc3sc(CC)nn23)[nH]c1C | > 20 µM
C=CCSc1nn2c(/C=N/N=C3/NC(=O)C(CC(=O)O)S3)c(-c3ccccc3)nc2s1 (stereo not drawn) | > 20 µM
CCOC(=O)c1sc(N/N=C/c2c(-c3ccc([N+](=O)[O-])cc3)[nH]c3ccccc23)nc1C | 0.74 µM
CCc1nn2c(/C=N/N=C3/NC(=O)C(CCOC(C)=O)S3)c(-c3ccccc3)nc2s1 (stereo not drawn) | 11.8 µM
CCc1nn2c(/C=N/NC(=S)Nc3ccc(O)cc3)c(-c3ccccc3)nc2s1 | 2.6 µM
CC1S/C(=N\N=C\c2c(-c3ccc(Br)cc3)[nH]c3ccccc23)NC1=O (stereo not drawn) | 1.35 µM
CCc1nn2c(/C=N/NC(N)=S)c(-c3ccc([N+](=O)[O-])cc3)nc2s1 | > 25 µM
C=CCSc1nn2c(/C=N/NC(=S)Nc3ccc(O)cc3)c(-c3ccccc3)nc2s1 | > 50 µM
CCc1nn2c(/C=N/N=C3\SC(CC)C(=O)N3c3ccc(O)cc3)c(-c3ccc(Br)cc3)nc2s1 (stereo not drawn) | 1.5 µM
CCc1nn2c(/C=N/N=C3\SC(CCOC(C)=O)C(=O)N3c3ccc(O)cc3)c(-c3ccc([N+](=O)[O-])cc3)nc2s1 (stereo not drawn) | 11.1 µM
O=[N+]([O-])c1ccc(-c2[nH]c3ccccc3c2/C=N/N=c2\scc(-c3ccc([N+](=O)[O-])cc3)n2-c2ccc(O)cc2)cc1 | 1.5 µM
C=CCSc1nn2c(/C=N/N=C3/NC(=O)CS3)c(-c3ccccc3)nc2s1 | 3.9 µM
CCc1nn2c(/C=N/N=C3/NC(=O)C(CC)S3)c(-c3ccc(Br)cc3)nc2s1 (stereo not drawn) | 13.8 µM
CCc1nn2c(/C=N/N=c3/[nH]c(-c4ccc([N+](=O)[O-])cc4)cs3)c(-c3ccccc3)nc2s1 | 10.3 µM
C=CCSc1nn2c(/C=N/N=C3/NC(=O)C(C)S3)c(-c3ccccc3)nc2s1 (stereo not drawn) | 4.4 µM
CCc1nn2c(/C=N/N=C3\SC(C)C(=O)N3c3ccc(O)cc3)c(-c3ccccc3)nc2s1 (stereo not drawn) | 4.8 µM
CCC1S/C(=N\N=C\c2c(-c3ccc([N+](=O)[O-])cc3)[nH]c3ccccc23)NC1=O (stereo not drawn) | 6.2 µM
CCC1S/C(=N\N=C\c2c(-c3ccc(Cl)cc3)[nH]c3ccccc23)NC1=O (stereo not drawn) | 1.42 µM
C=CCSc1nn2cc(-c3ccccc3)nc2s1 | 27.2 µM
CCOC(=O)c1s/c(=N\N=C\c2c(-c3ccccc3)nc3sc(CC)nn23)[nH]c1C | 2.7 µM
CCc1nn2c(/C=N/N=C3/NC(=O)C(CCOC(C)=O)S3)c(-c3ccc(Br)cc3)nc2s1 (stereo not drawn) | 3.2 µM
CCOC(=O)CSc1nn2cc(-c3ccccc3)nc2s1 | > 30 µM
CCOC(=O)c1s/c(=N\N=C\c2c(-c3ccc(Br)cc3)nc3sc(CC)nn23)[nH]c1C | 7.4 µM

test system: not listed separately; assay: Cytotoxicity against human AB943 cells assessed as reduction in cell viability after 5 days resazurin dye based fluorescence assay; settings: 120 h; summary of the method: as §1

Compound | IC50
O=C1CS/C(=N\N=C\c2c(-c3ccccc3)[nH]c3ccccc23)N1 | 13.2 µM
O=C1C(CCO)S/C(=N\N=C\c2c(-c3ccc(Cl)cc3)[nH]c3ccccc23)N1Cc1ccco1 (stereo not drawn) | 6.23 µM
CCOC(=O)c1s/c(=N\N=C\c2c(-c3ccc([N+](=O)[O-])cc3)[nH]c3ccccc23)n(-c2ccc(O)cc2)c1C | 82.9 µM
O=C1CS/C(=N\N=C\c2c(-c3ccc(Cl)cc3)[nH]c3ccccc23)N1c1ccc(O)cc1 | > 100 µM
CCc1nn2c(/C=N/N=c3\scc(-c4ccc([N+](=O)[O-])cc4)n3-c3ccc(O)cc3)c(-c3ccc(Br)cc3)nc2s1 | > 70 µM
CCOC(=O)c1s/c(=N\N=C\c2c(-c3ccccc3)nc3sc(CC)nn23)n(-c2ccc(O)cc2)c1C | 51.5 µM
